Source: PubChem BioAssay
Only some compounds are listed: those with a hit (about 1.9% of all), similar ones and a draw of the others.
ROMK mod = ROMK potassium channel modulators, primary screen, cell-based, thallium flux, MLSMR library | ATP-sensitive inward rectifier potassium channel 1 (Homo sapiens), P48048 | Tet-inducible ROMK, thallium flux fluorescence; actives lie on both sides | B-score at 10 µM | 130,000 compounds, 2% hits | AID 1918, 2009;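 active = signal ratio slope over the read window, or its plate-corrected B-score, at least 3 SD from the plate mean, either direction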;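 note: B-score of the F/F0 ratio slope over 7 to 12 s after thallium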
Target sequence (P48048 whole entry, looked up): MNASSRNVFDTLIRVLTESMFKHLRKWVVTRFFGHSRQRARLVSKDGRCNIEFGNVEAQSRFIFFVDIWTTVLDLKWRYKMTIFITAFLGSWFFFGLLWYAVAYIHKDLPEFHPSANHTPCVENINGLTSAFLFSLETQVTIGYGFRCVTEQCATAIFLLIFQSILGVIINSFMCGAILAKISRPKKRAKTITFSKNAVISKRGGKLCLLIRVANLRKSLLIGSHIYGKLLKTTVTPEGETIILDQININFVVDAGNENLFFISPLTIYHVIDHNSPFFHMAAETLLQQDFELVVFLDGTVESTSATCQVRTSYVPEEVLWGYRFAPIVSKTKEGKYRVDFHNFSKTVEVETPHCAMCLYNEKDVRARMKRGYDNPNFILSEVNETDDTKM
MT stabilize HCS = microtubule stabilizers in HeLa cells, primary screen, imaging, high-content imaging | HeLa tubulin immunostaining HCS, 24 h; share of cells brighter than vehicle mean+2SD | % tubulin-high responders, % at 10 µM | 200,000 compounds, 0.83% hits;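 active = plate Z-score above 3 for both tubulin-high and condensed-nucleus cell shares, with cell loss under 80%, at 10 µM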;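 note: anti alpha tubulin signal scored within the nucleus-defined area of each cell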
b-catenin transl = modulators of beta-catenin nuclear translocation, primary screen, imaging, HeLa cells, immunofluorescence, high-content; nuclear translocation activity, % at 5 µM; 190,000 compounds, 0.3% hits;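 active = nuclear translocation activity above 50% at 5 µM, with a well cell count of 50 or more; inconclusive = wells under 50 cells across six images, flagged as toxic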;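 note: per-cell ratio of nuclear to cytoplasmic median beta-catenin stain intensity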
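Test system: human HeLa cells, native beta-catenin. Compound dosing: 5 µM primary single dose, 0.1% DMSO, 0.02–20 µM confirmation series. Incubation: compound exposure 24 h at 37°C. Detection: beta-catenin immunostaining with DAPI counterstain, 20x imaging, 6 fields/well. Read-out basis: Nuclear/cytoplasmic beta-catenin signal ratio, % activation.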
ROMK hit retest = ROMK channel modulator hit retest, confirmation, cell-based, thallium flux, duplicate, resupplied hits; shares compounds with ROMK mod; fluorescence ratio; stronger effect = lower value; normalized thallium flux (F/F0 slope) at 10 µM; 3,000 compounds, 54% hits;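 active = Flux at 10 µM at least 3 SD below or above vehicle control mean in one or both replicates; inconclusive = no clear call, values can overlap the other calls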
Each line names hits and unclear results; the compound was inactive in the other large screens (follow-up assays come after a bar, where shown).

COc1ccc(Cn2c(=O)[nH]c3cc(C(=O)N4CCN(Cc5ccccc5)CC4)ccc3c2=O)cc1	none (no result: ROMK mod) | ROMK hit retest inactive
Cc1ccc(C(=O)NCC#N)cc1	none
Cn1cnc([N+](=O)[O-])c1S(=O)(=O)c1ccc(Cl)cc1	ROMK mod -4.8 (no result: b-catenin transl) | ROMK hit retest 0.059
Cc1cc(F)ccc1S(=O)(=O)Nc1ccccc1C(=O)NCc1cccnc1	none
Cc1ccc2c(n1)sc1c(N)ncnc12	ROMK mod 4.62 | ROMK hit retest inactive
Cc1cc(C)n2nc(C(=O)Nc3ccc(S(=O)(=O)N(C)C)cc3)nc2n1	none (no result: ROMK mod, MT stabilize HCS)
COc1ccc(C(=O)CCC(=O)O)c(C)c1	ROMK mod 4.28 | ROMK hit retest inactive
Cc1ncc(CN2CCC(CO)(Cc3ccccc3)CC2)s1	none
CCOCc1[nH]c(=S)[nH]c(=O)c1Cc1ccc(OCC(C)C)cc1	none
Oc1c(Cl)cc(Cl)cc1/C=N/c1nccs1	ROMK mod 3.1 | ROMK hit retest 0.1
COC(=O)CSc1nc(C)cc(C)c1C#N	none
Fc1cccc(CSc2ccc3nnc(-c4cccnc4)n3n2)c1	none
Cc1ccc(C(=O)c2ccc(C)cc2)cc1	none
COc1ccc(-c2noc(-c3ccccc3C(=O)Nc3cccc(OC)c3)n2)cc1	none
O=c1c2ccccc2c(C=NCc2ccccn2)c(O)n1-c1ccccc1	none (no result: ROMK mod) | ROMK hit retest inactive
O=C(Cn1cncc1-c1ccc([N+](=O)[O-])cc1)Nc1ccccc1F	none
CCOC(=O)C(C)CC(C)C(=O)N1CCOCCN(C(=O)C(C)CC(C)C(=O)OCC)CCOCC1 (configuration not stated)	none (no result: ROMK mod) | ROMK hit retest inactive
Cc1cc(C)cc(C(=O)N(c2ccccn2)C(C)c2ccco2)c1 (configuration not stated)	none
Cc1ccccc1C(C(=O)NC1CCCCC1)N(C(=O)c1ccccn1)c1cccnc1 (configuration not stated)	none
COc1cccc(-n2c(O)c(C=NCc3ccccn3)c3ccccc3c2=O)c1	none (no result: MT stabilize HCS)
COc1ccc(C(=O)c2ccc(CC(=O)O)s2)cc1	none
O=C(CSc1nnnn1-c1ccc2c(c1)OCCO2)N1CCN(C(=O)c2ccco2)CC1	none
CC(=O)C1=C(O)C(=O)N(C)C1c1ccccc1[N+](=O)[O-] (configuration not stated)	none (no result: ROMK mod, MT stabilize HCS)
Cc1ccc(C)c(CSc2ccc3nnc(-c4ccccn4)n3n2)c1	none
Cn1cc(/C=C2\SC(=S)N(NC(=O)c3ccccc3)C2=O)c2ccccc21	ROMK mod -3.01 | ROMK hit retest 0.0579
Cc1cc2c(ccc3c2no[n+]3[O-])nn1	ROMK mod 2.67 | ROMK hit retest inactive
CCN(CC)c1cc(C)c(C#N)c2nc3ccccc3n12	none (no result: ROMK mod, MT stabilize HCS)
CCN(CC)CCNC(=O)c1ccc(-n2c(C)cc3c2CCCC3=O)cc1	none
CCc1ccc(CNC(=O)c2cc3c(C)nc4ccccc4c3o2)cc1	none (no result: ROMK mod) | ROMK hit retest inactive
Cc1cccc(C(=O)N2CCC(=O)N(C(COCc3cccc(Cl)c3)Cc3ccccc3)CC2)c1 (configuration not stated)	ROMK mod -3.69 (no result: b-catenin transl) | ROMK hit retest 0.0557
COc1ccc([N+](=O)[O-])cc1NC(=O)c1ccc(-n2nc(C)cc2C)cc1	none
COC(=O)CSc1nc(C)cc(C(F)(F)F)c1C#N	none (no result: ROMK mod) | ROMK hit retest inactive
CCCC(=O)N1CCN(c2ccc(NC(=O)c3ccc([N+](=O)[O-])o3)cc2Cl)CC1	none (no result: ROMK mod)
O=C(Nc1cccc(-c2cn3cccnc3n2)c1)c1ccc2c(c1)OCO2	none (no result: ROMK mod) | ROMK hit retest inactive
C=CCOc1ccc(/C=N/NC(=O)CN2CCOCC2)cc1OCC	none
O=C(c1ccc(Cl)c(Cl)c1)N1CCC(=O)N(C(COCc2cccc(Cl)c2)Cc2ccccc2)CC1 (configuration not stated)	none (no result: b-catenin transl)
COc1cc(/C=N/NC(=O)c2csc3c2CCCC3)cc(OC)c1O	none
CCc1sc(NS(C)(=O)=O)nc1-c1ccccc1	ROMK mod 2.81 (no result: b-catenin transl) | ROMK hit retest inactive
CCOC1=C/C(=C/c2c(N)n3nc(-c4ccccc4)sc3nc2=O)C=CC1=O	ROMK mod -3.5 | ROMK hit retest 0.044
Fc1cccc(-c2oncc2-c2nnnn2-c2ccc(Cl)cc2)c1	ROMK mod -7.4 | ROMK hit retest inactive
CCC1=Nc2cc(C(=O)NCCCOC(C)C)ccc2Sc2ccccc21	none (no result: b-catenin transl)
O=C1C2CSCN2C(=O)CN1CCCN1CCN(C(c2ccccc2)c2ccccc2)CC1 (configuration not stated)	none
O=C(CCC(=O)N/N=C/c1cc(Cl)cc(Cl)c1O)NCc1ccccc1	none (no result: ROMK mod)
